Experimental data taken from ChEMBL document CHEMBL5625166, “Disulfide-incorporated lipid prodrugs of cidofovir: Synthesis, antiviral activity, and release mechanism” (Eur J Med Chem, 2023).
pIC50: −log10 of the molar value.

How the values were obtained:
[1] = Therapeutic index, ratio of CC50 for human A549 cells to IC50 for AdV5 infected in human A549 cells; format: toxicity, cell-based; settings: read-out: Ratio CC50/IC50
[2] = Stability of the compound in SGF after 120 mins; format: ADME; settings: simulated gi fluid, 2 h
Summary of the method: (§1)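 Incubated in simulated gastric fluid at 37 °C, remaining compound measured at 120 min.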

[3] = Stability in human plasma assessed as half life; format: ADME, cell-free
Summary of the method: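 Incubated in pooled human plasma at 37 °C, half-life determined.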

[4] = Therapeutic index, ratio of CC50 for African green monkey Vero cells to IC50 for VAVC infected in african green monkey Vero cells; format: toxicity; settings: read-out: Ratio CC50/IC50
Human adenovirus 5 [5] = experiment: Antiviral activity against AdV5 infected in A549 cells assessed as reduction in cytopathic effect incubated for 72 hrs by neutral red based spectrophotometric analysis; format: functional, organism-based; settings: Human mastadenovirus C, A549, 72 h
A549 = experiment: Cytotoxicity against human A549 cells incubated for 72 hrs by neutral red based spectrophotometric analysis; format: toxicity, cell-based; settings: a549, 72 h
Summary of the method: (§2)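 Cells seeded at 3 × 10^4 cells/well and grown 24 h at 37 °C, 5% CO2. Two-fold compound dilutions starting at 200.0 μM applied for 72 h. Neutral red (40 μg/mL) added for 4 h, cells washed and destained in ethanol/acetic acid. OD read at 540 nm against cell-free blanks. CC50 from triplicates.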

[6] = Stability of the compound in SIF assessed as remaining compound after 360 mins; format: ADME; settings: read-out: Stability
Summary of the method: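 Incubated in simulated intestinal fluid at 37 °C, remaining compound measured at 360 min.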

Vaccinia virus [7] = experiment: Antiviral activity against VACV infected in Vero cells assessed as reduction in cytopathic effect incubated for 96 hrs by neutral red based spectrophotometric analysis; format: functional, organism-based; settings: Orthopoxvirus vaccinia
[8] = Cytotoxicity against African green monkey Vero cells incubated for 72 hrs by neutral red based spectrophotometric analysis; format: toxicity, cell-based; settings: chlorocebus sabaeus; summary of the method: as §2
Lipid bilayer = experiment: Induction of micelles formation in PBS at pH 7.4 by TEM analysis; format: physicochemical; settings: buffer
Summary of the method: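 Conjugates at 50.0 μM in pH 7.4 phosphate buffer, imaged by transmission electron microscopy for micelle formation.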

[9] = Therapeutic index, ratio of CC50 for human A549 cells to IC50 for VAVC infected in human A549 cells; format: toxicity, cell-based; settings: read-out: Ratio CC50/IC50
Vaccinia virus [10] = experiment: Antiviral activity against VACV infected in A549 cells assessed as reduction in cytopathic effect incubated for 96 hrs by neutral red based spectrophotometric analysis; format: functional, organism-based; settings: Orthopoxvirus vaccinia, A549, 96 h
Human adenovirus 5 [11] = experiment: Potency index, ratio of BCV IC50 to test compound IC50 for antiviral activity against AdV5 infected in A549 cells assessed as reduction in cytopathic effect incubated for 72 hrs by neutral red based spectrophotometric analysis; format: functional
[12] = Stability of the compound in phosphate buffer at pH 7.4 assessed as compound remaining measured upto 400 mins in presence of GSH by HPLC method; format: physicochemical; settings: for remaining at 6.667 h: phosphate buffer with GSH, pH 7.4, read-out: Stability; for Stability: buffer, pH 7.4, 6.667 h
[13] = Stability of the compound in PBS at pH 7.4 assessed as micelles formation after 4 hrs in presence of GSH by TEM analysis; format: physicochemical; settings: buffer, pH 7.4, 4 h
Summary of the method: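 Micelles in pH 7.4 phosphate buffer re-imaged by TEM after 4 h incubation with GSH.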

[14] = Stability in SGF assessed as remaining compound after 120 mins; format: ADME; settings: read-out: Stability; summary of the method: as §1
[15] = Stability of the compound in phosphate buffer at pH 7.4 assessed as compound remaining measured after 360 mins in presence of GSH by HPLC method; format: physicochemical; settings: phosphate buffer with GSH, read-out: Stability
Summary of the method: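 Conjugate incubated with 20 mM GSH in pH 7.4 phosphate buffer at 37 °C. Percent remaining monitored by HPLC over time, up to 360 min.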

SMILES	selectivity ratio [1]	Stability [2]	t1/2 [3] [h]	selectivity ratio [4]	pIC50 (Human adenovirus 5 [5])	CC50 (A549) [µM]	remaining at 6 h [6] [%]	pIC50 (Vaccinia virus [7])	CC50 [8] [µM]	Activity (Lipid bilayer)	selectivity ratio [9]	pIC50 (Vaccinia virus [10])	Ratio IC50 (Human adenovirus 5 [11])	remaining at 6.667 h [12] [%]	Stability [13]	Stability [12]	remaining at 2 h [14] [%]	remaining at 6 h [15] [%]
CCCCCCCCCCCCCCCCSSCCCCOP(=O)(O)CO[C@H](CO)Cn1ccc(N)nc1=O.N	232	Stable	4.375	41	6.87	31	> 90	6.52	12.5	Active	18.8	5.78	2	–	–	–	–	–
CCCCCCCCCCCCCCCCCCSSCCOP(=O)(O)CO[C@H](CO)Cn1ccc(N)nc1=O.N	73.1	–	–	34.8	6.71	14.1	–	6.85	4.9	Active	136	6.98	–	93	Stable	–	–	–
CCCCCCCCCCSSCCCCCCOP(=O)(O)CO[C@H](CO)Cn1ccc(N)nc1=O	83.9	–	–	18.4	5.64	194	–	5.20	115	–	45.2	5.37	–	–	–	–	–	–
CCCCCCCCCCCCCCCCSSCCCOP(=O)(O)CO[C@H](CO)Cn1ccc(N)nc1=O	156	–	–	46.3	6.52	46.7	–	6.56	12.7	–	116	6.40	–	–	–	–	–	–
CCCCCCCCCCCCCCSSCCCCCCOP(=O)(O)CO[C@H](CO)Cn1ccc(N)nc1=O.N	295	–	–	15.6	6.56	80.8	–	6.26	8.56	Active	136	6.23	–	–	–	Stable	–	–
CCCCCCCCCCSSCCCCOP(=O)(O)CO[C@H](CO)Cn1ccc(N)nc1=O	–	–	–	2.36	–	162	–	4.39	95.8	–	3.55	4.34	–	–	–	–	–	–
CCCCCCCCCCCCCCSSCCCOP(=O)(O)CO[C@H](CO)Cn1ccc(N)nc1=O.N	92.6	–	–	49.3	6.26	50.7	–	6.55	13.9	–	227	6.65	–	–	–	Stable	–	–
CCCCCCCCCCCCCCCCSSCCOP(=O)(O)CO[C@H](CO)Cn1ccc(N)nc1=O.N	55.2	–	3.237	37.7	6.80	8.69	> 90	7.17	2.58	Active	96.1	7.05	–	81	–	–	68	–
CCCCCCCCCCCCCCCCCCSSCCCOP(=O)(O)CO[C@H](CO)Cn1ccc(N)nc1=O	17.3	–	–	22.7	5.73	32.3	–	6.36	9.87	–	44.6	6.14	–	–	–	–	–	–
CCCCCCCCSSCCCCCCOP(=O)(O)CO[C@H](CO)Cn1ccc(N)nc1=O	–	–	–	> 4.05	–	> 200	–	4.31	> 200	–	> 4	< 4.30	–	–	–	–	–	–
CCCCCCCCCCCCCCSSCCOP(=O)(O)CO[C@H](CO)Cn1ccc(N)nc1=O.N	93.7	–	2.144	68	6.80	14.7	> 90	7.02	6.53	Active	186	7.10	–	–	–	–	77	13
CCCCCCCCCCCCSSCCOP(=O)(O)CO[C@H](CO)Cn1ccc(N)nc1=O	59.1	–	–	39.2	6.10	47	–	6.44	14.3	–	216	6.66	–	–	–	–	–	–
CCCCCCCCCCCCSSCCCOP(=O)(O)CO[C@H](CO)Cn1ccc(N)nc1=O	37.7	–	–	5.09	5.90	47.6	–	5.18	33.3	–	23.5	5.69	–	–	–	–	–	–
CCCCCCCCCCCCCCCCOCCCOP(=O)(O)CO[C@H](CO)Cn1ccc(N)nc1=O [BRINCIDOFOVIR]	81.8	–	> 24	70.7	6.61	20.1	> 90	6.71	13.9	–	67	6.52	–	–	–	–	43	–
CCCCCCCCCCSSCCCOP(=O)(O)CO[C@H](CO)Cn1ccc(N)nc1=O	–	–	–	5.77	–	130	–	4.50	182	–	5.91	4.66	–	–	–	–	–	–
CCCCCCCCCCCCCCSSCCCCOP(=O)(O)CO[C@H](CO)Cn1ccc(N)nc1=O.N	115	–	–	35	6.42	44.3	–	6.29	18.1	–	74	6.22	–	–	–	Stable	–	–
CCCCCCCCCCSSCCOP(=O)(O)CO[C@H](CO)Cn1ccc(N)nc1=O	5.2	–	–	32.7	4.90	65.2	–	5.60	81.3	–	10.4	5.20	–	–	–	–	–	–
CCCCCCCCCCCCSSCCCCCCOP(=O)(O)CO[C@H](CO)Cn1ccc(N)nc1=O.N	725	Stable	4.45	17.8	6.73	134	> 90	6.07	15.2	–	160	6.08	–	–	–	–	–	–
CCCCCCCCCCCCSSCCCCOP(=O)(O)CO[C@H](CO)Cn1ccc(N)nc1=O	317	–	–	40.6	6.59	80.6	–	6.06	35	–	76.8	5.98	–	–	–	–	–	–
